TCR-CD3 inh: inhibitors of human TCR-CD3 interaction, primary screen, biochemical, fluorescence, TAMRA-labeled TCR probe; T-cell receptor (TCR); inhibition, % at 9.4 µM; actives 0.37% (n = 360,000); in the data active means inhibition above about 19%;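 further: recombinant mutant TCR 2C K166C tagged with TAMRA read by polarization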
HTRA1 inh: HTRA1 serine protease inhibitors, primary screen, biochemical, fluorescence polarization, HTS. Q92743. recombinant HTRA1, FP-rhodamine activity-based probe. inhibition, % at 5.96 µM. actives 0.5% (n = 340,000). AID 504803, 2011; in the data active means inhibition above about 36%
SIAE inh: human SIAE inhibitors, primary screen, biochemical, fluorescence polarization, FP-Rh probe, 1536-well HTS | Sialate O-acetylesterase (Homo sapiens), Q9HAT2 | SIAE FP-Rh probe binding | inhibition, % at 9.66 µM | actives 0.69% (n = 370,000) | AID 1053197, 2014;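 active means inhibition above a cutoff: mean of compounds within the control limits plus 3 SD of those, cut at about 17% in these data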
rCAG binder: binders of r(CAG) RNA repeats, primary screen, biochemical, fluorescence; r(CAG) RNA repeat, TO-PRO-1 dye displacement fluorescence; inhibition, % at 3 µM; actives 1.3% (n = 370,000); AID 651821, 2012;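 active means inhibition above the plate cutoff, the mean of all test compounds on that plate plus 3 SD, cut at about 35% in these data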;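 further: higher means more dye released from RNA so lower well fluorescence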
ABHD4 inh: ABHD4 inhibitors, primary screen, biochemical, fluorescence polarization, mouse; (Lyso)-N-acylphosphatidylethanolamine lipase (Mus musculus), Q8VD66; purified mABHD4, FP-Rh probe fluorescence polarization; inhibition, % at 8.92 µM; actives 0.54% (n = 370,000); AID 720543, 2013;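 active means inhibition exceeding the mean over every tested compound plus 3 SD, cut at about 30% in these data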
Target sequence (Q8VD66 whole entry, looked up): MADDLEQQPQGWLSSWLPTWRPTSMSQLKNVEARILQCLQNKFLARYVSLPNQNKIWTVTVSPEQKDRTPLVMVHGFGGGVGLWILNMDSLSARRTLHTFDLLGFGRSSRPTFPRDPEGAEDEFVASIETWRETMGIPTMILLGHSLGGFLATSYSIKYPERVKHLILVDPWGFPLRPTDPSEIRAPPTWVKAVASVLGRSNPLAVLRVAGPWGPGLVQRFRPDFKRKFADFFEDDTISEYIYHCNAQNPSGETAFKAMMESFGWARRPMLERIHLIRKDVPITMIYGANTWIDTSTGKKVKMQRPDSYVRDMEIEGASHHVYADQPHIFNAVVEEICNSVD
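Test system: mouse ABHD4 enzyme, wild type. Reagent: FP-Rh fluorescent activity-based probe, added after compound pre-incubation. Timing: pre-incubation 45 min, probe exposure 60 min, at 25 °C. Technique: FP readout, ex 525 nm / em 598 nm. Benchmarks: high control S159A mutant with DMSO, low control median of compound wells.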
Each line names hits and unclear results; the compound was inactive in the other large screens; ! = not confirmed by another sample. Rows were chosen to be rich in hits. Some 2.5% of all compounds tested hit in one or more screens of this group.

COc1cc(/C=C(/C#N)c2nc3ccccc3[nH]2)ccc1OCc1ccc(C(=O)O)o1	rCAG binder 40.0
Cn1cccc1C(=O)OCC(=O)NCc1ccc2c(c1)OCO2	TCR-CD3 inh 26
CC/C(=N\Nc1ccccc1[N+](=O)[O-])c1ccc(O)cc1	ABHD4 inh 40.0 (no result: HTRA1 inh)
O=C(NCc1ccco1)c1cccc2c1C(=O)c1ccc(/C=C/c3ccccc3)cc1S2(=O)=O	rCAG binder 39
CCOc1ccc(/C(CCC(=O)O)=N/NC(=S)NCCc2ccccc2)cc1	rCAG binder 35.8
CCOC(=O)COc1ccc(Br)cc1/C=C/c1[nH]c(=O)[nH]c(=O)c1[N+](=O)[O-]	rCAG binder 77.1
NC(=O)[C@@H]1CCCCNc2c(I)cc([N+](=O)[O-])cc2C(=O)N[C@@H](CCC(=O)O)C(=O)N[C@@H](CO)C(=O)N1	rCAG binder 46
Cc1ccc(CNC(=O)CCC(=O)n2ncc3cc(C)ccc32)cc1	none
CCCC(NC(=O)CCc1c(C)c2cc3c4c(oc3c(C)c2oc1=O)CCCC4)C(=O)O (stereo unspecified)	rCAG binder 36
O=S(=O)(Nc1nc2ccccc2nc1Cl)c1cccc(C(F)(F)F)c1	rCAG binder 42
Cc1ccc(OCCNC(=O)[C@H]2O[C@@H](n3ccc(=O)[nH]c3=O)[C@H](O)[C@@H]2O)cc1C	none (no result: HTRA1 inh)
COc1ccccc1NC(=O)CSc1nc2c(oc3ccccc32)c(=O)n1C	none
CCOC(=O)c1c(C)[nH]c(O)c1C=Nc1ccc(C(F)(F)F)cc1	HTRA1 inh 62
COc1cc2c(cc1OC)CN(Cc1cc(OC)c(O)c(OC)c1)CC2	none
CN=C(Nc1cc(C)nn1-c1ccccc1)c1ccc(F)cc1	none
CC(Sc1ncccn1)C(=O)NC1(C#N)CCCCC1 (stereo unspecified)	none
COc1cc2nc(N(C)C)nc(N)c2cc1OC	none
CCN1CCN(C(=O)c2cc3sccc3n2CC(=O)c2ccccc2)CC1	SIAE inh 67
CN1C[C@H](C(=O)N[C@]2(C)O[C@@]3(O)[C@@H]4CCCN4C(=O)[C@H](Cc4ccccc4)N3C2=O)CC2c3cccc4[nH]cc(c34)C[C@H]21 (stereo partly specified)	SIAE inh 21.3!
CCOc1ccc(S(=O)(=O)NCc2ccc3c(c2)OCO3)cc1	none
O=C(O)c1ccc(-c2ccc(/C=N/Nc3ccc([N+](=O)[O-])cc3)o2)cc1	ABHD4 inh 32
Cc1ccccc1NC(=O)c1ccc(C)c(S(=O)(=O)Nc2cccnc2)c1	none
O=C(NCCCSc1ccccc1)c1cccnc1	none
CCOc1ccc(C(=O)OCC(=O)NCCCc2ccccc2)cc1	none
COc1cc(/C=C2/C(=O)NN(c3ccc(Cl)cc3)C2=O)ccc1OC(=O)c1ccco1	rCAG binder 76.3
O=C(NNC(=S)NCC1CCCO1)c1cccc(S(=O)(=O)N2CCOCC2)c1 (stereo unspecified)	none
CC1CC(C)CN(C(=O)COC(=O)CNS(=O)(=O)/C=C/c2ccccc2)C1 (stereo unspecified)	none
CC/C(=N\Nc1ccc([N+](=O)[O-])cc1[N+](=O)[O-])c1ccc(O)cc1	none
CCCC(=O)NCc1ccc2c(c1)cc(C)n2C	none
OC(c1ccccc1)c1ccncc1 (stereo unspecified)	none
Cc1ccc(CN2CCN(C(=O)CCc3ccccc3)CC2)cc1	none
COc1ccc(NC(=S)NC(NC(=O)CCl)C(Cl)(Cl)Cl)c([N+](=O)[O-])c1 (stereo unspecified)	HTRA1 inh 42 (no result: TCR-CD3 inh, SIAE inh, rCAG binder, ABHD4 inh)
COc1ccc2cc1Oc1ccc(cc1)C[C@H]1c3c(cc4c(c3Oc3cc5c(cc3OC)CCN(C)[C@@H]5C2)OCO4)CCN1C	SIAE inh 19
O=C(CSc1n[nH]c(=O)[nH]c1=O)Nc1c(Cl)cc(Cl)cc1Cl	none
O=C(CSc1nc2ccc([N+](=O)[O-])cc2[nH]1)c1ccc2ccccc2c1	rCAG binder 37
COc1cc(NC(=O)COC(=O)[C@@H]2CCCN2S(=O)(=O)c2ccc(Cl)cc2)cc(OC)c1OC	SIAE inh 17.8
COC(=O)c1ccccc1NC1=C/C(=N\S(=O)(=O)c2ccc(C(=O)O)cc2)c2ccccc2C1=O	HTRA1 inh 44.9 (no result: TCR-CD3 inh, SIAE inh, rCAG binder, ABHD4 inh)
CC1=C(C#N)C(=O)NC(=O)/C1=C\c1ccc(-c2cc(C)c(C)cc2[N+](=O)[O-])o1	rCAG binder 55, ABHD4 inh 41
CCC(c1nnc(SCC(=O)NCC2CCCO2)n1Cc1ccccc1)N(C)C (stereo unspecified)	none
COc1ccc(OCC(=O)Nc2ccc(S(=O)(=O)N3CCN(C)CC3)cc2)cc1	none (no result: HTRA1 inh)
CCc1ccc(S(=O)(=O)/N=C2\C=C(Nc3ccc(C(=O)O)cc3)C(=O)c3ccccc32)cc1	rCAG binder 88.8, ABHD4 inh 54.2
O=C(Nc1ccc(F)cc1)Nc1csc2ccccc12	none (no result: HTRA1 inh)
O=C(Nc1ccc(Br)cc1)c1cccc(S(=O)(=O)Nc2cnc3ccccc3c2)c1	rCAG binder 80
CCOC(=O)c1ccc(-n2cncn2)nc1	none
CCOc1ccc(-n2ccc(=O)c(C(=O)Nc3ccc(S(=O)(=O)Nc4nccs4)cc3)n2)cc1	rCAG binder 68
CC(=O)N1CCN(c2ccc(NC(=O)c3ccc4c(c3)OCO4)cc2)CC1	none
O=[N+]([O-])c1cccc(OCc2cn3cccnc3n2)c1	none
Cn1c(=S)c2[nH]c(SCCN)nc2n(C)c1=O	ABHD4 inh 38.6
O=C(Nc1ccc(F)cc1)Nc1ccc(N2CCCC2)c(S(=O)(=O)Nc2ccccc2Cl)c1	rCAG binder 37
O=C(O)CN1C(=O)/C(=C\C(Br)=C\c2ccccc2)SC1=S	rCAG binder 49.7
O=C(O)c1ccc(-n2cccc2/C=C2/NC(=O)N(c3ccccc3)C2=O)cc1	TCR-CD3 inh 24
O=C1C=C(NC2CC2)C2(CCCCC2)O1	none
COc1ccc(C)cc1NC(=O)Nn1cnnc1	none
O=[N+]([O-])c1c(Cl)cc(Cl)cc1Cl	none (no result: HTRA1 inh)
Cc1cc2ccccc2n1CCNC(=O)Cc1ccccc1	none
O=C(NCc1ccccc1)C(c1cccc2ccccc12)n1c(=O)c(-c2ccco2)nc2ccccc21 (stereo unspecified)	rCAG binder 38.3 (no result: HTRA1 inh)
O=C(Nc1ccccc1)P(=O)(O)c1ccccc1	none
COc1ccccc1C(=O)Nc1ccc(S(=O)(=O)Nc2cc(C)on2)cc1	SIAE inh 26.9

Screening results deposited in PubChem by The Scripps Research Institute Molecular Screening Center.
